Assay results of several laboratories.
Compare with care: the assays were run in different laboratories.
Target: Serine/threonine-protein kinase ULK1 (ULK1, Homo sapiens, UniProt O75385)
One construct used (O75385 1-1050): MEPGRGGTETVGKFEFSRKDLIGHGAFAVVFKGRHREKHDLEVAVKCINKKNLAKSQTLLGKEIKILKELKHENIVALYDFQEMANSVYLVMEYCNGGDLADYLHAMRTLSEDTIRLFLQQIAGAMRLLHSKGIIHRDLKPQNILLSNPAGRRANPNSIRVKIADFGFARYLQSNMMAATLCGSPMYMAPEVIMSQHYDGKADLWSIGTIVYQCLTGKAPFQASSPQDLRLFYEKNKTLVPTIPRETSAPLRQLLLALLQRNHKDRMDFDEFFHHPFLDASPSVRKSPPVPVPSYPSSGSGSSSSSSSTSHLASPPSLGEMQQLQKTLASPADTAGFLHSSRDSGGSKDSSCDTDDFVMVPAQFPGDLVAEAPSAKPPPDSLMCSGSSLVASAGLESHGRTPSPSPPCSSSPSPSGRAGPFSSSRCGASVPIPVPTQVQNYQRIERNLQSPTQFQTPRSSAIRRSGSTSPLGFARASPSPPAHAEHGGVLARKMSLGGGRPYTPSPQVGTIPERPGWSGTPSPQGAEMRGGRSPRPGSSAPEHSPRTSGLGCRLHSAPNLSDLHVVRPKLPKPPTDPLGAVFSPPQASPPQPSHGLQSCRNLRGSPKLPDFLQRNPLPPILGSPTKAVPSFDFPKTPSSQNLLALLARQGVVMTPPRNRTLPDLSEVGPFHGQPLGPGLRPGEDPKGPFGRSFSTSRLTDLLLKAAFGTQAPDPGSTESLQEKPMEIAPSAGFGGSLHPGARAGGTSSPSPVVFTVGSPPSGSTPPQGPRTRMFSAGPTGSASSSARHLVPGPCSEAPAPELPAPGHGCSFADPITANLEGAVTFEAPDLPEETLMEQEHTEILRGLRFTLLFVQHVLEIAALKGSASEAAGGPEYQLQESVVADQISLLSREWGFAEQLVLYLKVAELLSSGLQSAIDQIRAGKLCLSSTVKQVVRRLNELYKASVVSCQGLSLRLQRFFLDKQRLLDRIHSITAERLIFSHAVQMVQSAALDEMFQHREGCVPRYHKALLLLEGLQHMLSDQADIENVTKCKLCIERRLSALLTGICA

Structure (SMILES) | test | conditions | measurement | result
FC(F)(F)Oc1cccc(-c2cnc3ccc(-c4ccncc4)nn23)c1 | enzyme activity, inhibitor, radiometric | 5 µM | activity vs control | 92%
COc1cccc(CNC(=O)c2nc3scc(COCc4ccc(C(=O)O)cc4)c3c(=O)[nH]2)c1 | cell-free assay, competition with immobilised ligand | 1 µM | remaining binding | 74%
Cc1nn(CC(F)(F)F)cc1Nc1nccc(NCCCNC(=O)C2CCC2)n1 | enzyme activity, inhibitor, radiometric | 1 µM | remaining activity | 96%
O=C(Nc1cnn(-c2csc(C(=O)NC3COC3)c2)c1)Nc1ccccc1Cl | enzyme activity, inhibitor | 5 µM | remaining activity | 134%
O=C(Nc1cccc(Nc2ncc(Br)c(NCCc3cnc[nH]3)n2)c1)N1CCCC1 | enzyme activity, inhibitor, radiometric | 1 µM | remaining activity | 6%
Cc1nc(Cc2cccc(C(F)(F)F)c2)sc1-c1ccc(C(N)=O)nc1 | cell-free assay, competition with immobilised ligand | 1 µM | remaining binding | 100%
c1cc(CN2CCOCC2)cc(Nc2ncc(C3CC3)c(NCCc3c[nH]cn3)n2)c1 | enzyme activity, inhibitor, radiometric | 1 µM | remaining activity | 24%
C[C@@H](c1cccc(C#N)c1)n1cc(Cl)cc(C(N)=O)c1=N | cell-free assay, competition with immobilised ligand | 1 µM | remaining binding | 72%
c1ccc(CNc2nc(N3CCOc4ccccc43)nc3c2CCCC3)cc1 | target engagement in cells, inhibitor, chemoproteomics | 20 mM | inhibition | -9%
NS(=O)(=O)c1cc(NC(=O)C2(c3ccccc3Cl)CC2)ccc1Oc1cccc(Cl)c1 | cell-free assay, competition with immobilised ligand | 1 µM | remaining binding | 89%
Cc1cc(NC(=O)c2cccc3cc(-c4cccc5[nH]nc(N)c45)ccc23)ccc1F | enzyme activity, inhibitor | 0.1 µM | activity vs control | 95%
O=C1Nc2ccc(Cl)cc2C1=Cc1cc(Cl)c(O)c(Cl)c1 | cell-free assay | 0.5 µM | remaining signal | 95%
Cc1nn(CC(F)(F)F)cc1Nc1ncc(Br)c(NCCCNC(=O)C2CCC2)n1 | enzyme activity, inhibitor, radiometric | 1 µM | remaining activity | 3%
C[S+]([O-])c1ccc(-c2nc(-c3ccncc3)c(-c3ccc(F)cc3)[nH]2)cc1 (stereo not shown) | cell-free assay | 0.5 µM | remaining signal | 89.3%
Cc1nn(CC(F)(F)F)cc1Nc1nccc(NCCc2cnc[nH]2)n1 | enzyme activity, inhibitor, radiometric | 1 µM | remaining activity | 88%
N#Cc1ccc(Nc2ccc3[nH]c(=O)[nH]c3c2)c(Cl)c1 | cell-free assay, competition with immobilised ligand | 1 µM | remaining binding | 81%
COc1cc(/C=C/C(=O)CC(=O)/C=C/c2ccc(O)c(OC)c2)ccc1O | enzyme activity, inhibitor | 1 µM | activity vs control | 88%
Nc1ncnc2occ(-c3ccc(NC(=O)Nc4cc(C(F)(F)F)ccc4F)cc3)c12 | cell-free assay, inhibitor | 20 µM | remaining signal | 48%
CN1CC(Oc2cnc(C#N)cc2-c2ccn3nc(NC(=O)C4CC4)cc3c2)C1 | enzyme activity, inhibitor | 1 µM | inhibition | -1%
CO[C@H]1CC[C@H](CNc2ccc(S(=O)(=O)NC(=O)c3ccc(N4CCN(CC5=C(c6ccc(Cl)cc6)CC(C)(C)CC5)CC4)cc3Oc3cnc4[nH]ccc4c3)cc2[N+](=O)[O-])CC1 | cell-free assay, competition with immobilised ligand | 1 µM | remaining binding | 82%
Cc1nn(CC(F)(F)F)cc1Nc1ncc(Br)c(NCc2ccc(S(N)(=O)=O)cc2)n1 | enzyme activity, inhibitor, radiometric | 1 µM | remaining activity | 77%
N#CCCc1ccc2c(c1)-c1[nH]c3ccc([N+](=O)[O-])cc3c1CC(=O)N2 | cell-free assay | 0.5 µM | remaining signal | 94.2%
